Measurements from ChEMBL document CHEMBL1138245, “Discovery of N1-(6-chloroimidazo[2,1-b][1,3]thiazole-5-sulfonyl)tryptamine as a potent, selective, and orally active 5-HT(6) receptor agonist” (J Med Chem, 2007).
Active and inactive are the calls of the source. No cut-off for these calls is given here.

Columns and labels:
[1] = Drug level in Sprague-Dawley rat brain at 3 mg/kg, ip after 2 hrs; type: ADME, organism-based; parameters: dose 3 mg/kg, route intraperitoneal; conditions: read-out: Drug uptake
In short: (§1)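 Rats given a single 3 mg/kg ip or 100 mg/kg oral dose; plasma and brain concentrations measured over time to assess brain/plasma ratio.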

[2] = Drug level in Sprague-Dawley rat plasma at 3 mg/kg, ip after 1 hr; type: ADME, organism-based; parameters: dose 3 mg/kg, route intraperitoneal; in short: as §1
[3] = test system: Rattus norvegicus; test: Increase in GABA level in rat frontal cortex at 10 mg/kg, sc; type: functional, organism-based; parameters: dose 10 mg/kg
In short: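 Frontal cortex extracellular GABA, glutamate and norepinephrine measured in rats after 10 mg/kg sc; in antagonist tests, 5-HT₆ antagonist 10 mg/kg sc given before agonist; comparison with vehicle, significance P < 0.05.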

[4] = target: 5-hydroxytryptamine receptor 4 (Homo sapiens) (UniProt Q13639); test: Inhibition of human 5HT4 receptor expressed in CHO cells at 100 nM; type: cell-based
5-hydroxytryptamine receptor 4 (Homo sapiens), sequence (Q13639 whole entry): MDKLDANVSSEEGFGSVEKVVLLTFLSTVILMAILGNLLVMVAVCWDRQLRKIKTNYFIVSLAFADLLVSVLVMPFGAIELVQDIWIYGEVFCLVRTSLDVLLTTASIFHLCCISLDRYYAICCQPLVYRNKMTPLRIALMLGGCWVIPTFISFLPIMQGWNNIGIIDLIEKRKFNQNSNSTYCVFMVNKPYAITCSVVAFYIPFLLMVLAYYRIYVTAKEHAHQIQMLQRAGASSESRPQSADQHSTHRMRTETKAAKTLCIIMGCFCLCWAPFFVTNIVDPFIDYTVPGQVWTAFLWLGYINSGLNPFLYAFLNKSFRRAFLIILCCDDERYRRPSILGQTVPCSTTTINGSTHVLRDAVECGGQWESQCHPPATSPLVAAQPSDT

[5] = Drug level in Sprague-Dawley rat brain at 100 mg/kg, po after 1 hr; type: ADME, organism-based; parameters: dose 100 mg/kg, route oral; conditions: read-out: Drug uptake; in short: as §1
[6] = AUC in dog at 1 mg/kg, iv; type: ADME, organism-based, Canis lupus familiaris; parameters: dose 1 mg/kg, route intravenous; conditions: plasma
[7] = AUC in rat at 10 mg/kg, po; type: ADME, organism-based; parameters: dose 10 mg/kg, route oral; conditions: plasma
[8] = Ratio of drug level in brain to plasma in Sprague-Dawley rat at 100 mg/kg, po after 0.25 hr; type: ADME, organism-based; parameters: dose 100 mg/kg, route oral; conditions: read-out: BPR
In short: (§2)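 Rats given a single dose, 3 mg/kg ip or 100 mg/kg oral; drug concentrations measured in plasma and brain at timed points after dosing; brain/plasma concentration ratio calculated.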

[9] = Clearance in dog at 1 mg/kg, iv; type: ADME, organism-based, Canis lupus familiaris; parameters: dose 1 mg/kg, route intravenous; conditions: in vivo
[10] = Oral bioavailability in dog at 5 mg/kg; type: ADME, organism-based, Canis lupus familiaris; conditions: in vivo
[11] = target: Beta-2 adrenergic receptor (Homo sapiens) (UniProt P07550); test: Displacement of radio ligand from beta-2 adrenergic receptor at 10 nM
Beta-2 adrenergic receptor (Homo sapiens), sequence (P07550 whole entry, looked up): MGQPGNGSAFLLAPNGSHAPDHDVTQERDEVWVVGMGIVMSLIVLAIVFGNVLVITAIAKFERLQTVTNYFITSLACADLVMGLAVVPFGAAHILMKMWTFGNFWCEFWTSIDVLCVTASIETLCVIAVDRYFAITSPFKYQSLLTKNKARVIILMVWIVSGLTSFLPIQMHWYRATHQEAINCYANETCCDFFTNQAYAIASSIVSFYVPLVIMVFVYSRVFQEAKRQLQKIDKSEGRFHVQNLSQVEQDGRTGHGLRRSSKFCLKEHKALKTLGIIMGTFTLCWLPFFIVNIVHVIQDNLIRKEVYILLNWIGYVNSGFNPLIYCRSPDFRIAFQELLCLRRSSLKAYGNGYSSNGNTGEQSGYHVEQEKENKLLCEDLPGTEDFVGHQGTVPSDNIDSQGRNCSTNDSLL

[12] = target: 5-hydroxytryptamine receptor 5A (Homo sapiens) (UniProt P47898); test: Inhibition of human 5HT5 receptor expressed in CHO cells at 100 nM; type: cell-based
5-hydroxytryptamine receptor 5A (Homo sapiens), sequence (P47898 whole entry): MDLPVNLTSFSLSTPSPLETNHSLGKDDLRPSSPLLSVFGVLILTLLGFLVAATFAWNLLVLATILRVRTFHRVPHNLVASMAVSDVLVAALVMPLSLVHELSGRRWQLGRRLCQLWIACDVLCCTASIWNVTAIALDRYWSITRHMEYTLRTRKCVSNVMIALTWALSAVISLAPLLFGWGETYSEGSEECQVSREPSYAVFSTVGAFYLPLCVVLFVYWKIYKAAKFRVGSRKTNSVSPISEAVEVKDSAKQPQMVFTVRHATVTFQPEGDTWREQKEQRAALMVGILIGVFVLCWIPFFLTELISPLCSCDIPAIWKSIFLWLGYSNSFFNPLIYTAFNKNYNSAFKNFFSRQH

[13] = target: 5-hydroxytryptamine receptor 2B (Homo sapiens, UniProt P41595); test: Inhibition of human 5HT2B receptor expressed in CHO cells; type: cell-based
5-hydroxytryptamine receptor 2B, sequence (P41595 whole entry): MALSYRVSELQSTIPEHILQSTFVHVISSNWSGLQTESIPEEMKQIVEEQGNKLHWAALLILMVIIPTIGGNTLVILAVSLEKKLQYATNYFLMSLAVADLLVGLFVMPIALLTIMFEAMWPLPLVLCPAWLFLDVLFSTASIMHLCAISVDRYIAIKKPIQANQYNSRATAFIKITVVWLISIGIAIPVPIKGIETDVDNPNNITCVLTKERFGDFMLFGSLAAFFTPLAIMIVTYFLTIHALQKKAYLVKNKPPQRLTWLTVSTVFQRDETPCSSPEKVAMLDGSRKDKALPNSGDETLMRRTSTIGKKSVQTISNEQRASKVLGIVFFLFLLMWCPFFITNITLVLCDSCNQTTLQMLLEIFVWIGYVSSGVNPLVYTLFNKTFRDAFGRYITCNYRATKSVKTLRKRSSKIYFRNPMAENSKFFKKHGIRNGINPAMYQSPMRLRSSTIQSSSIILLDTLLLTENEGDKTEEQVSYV

[14] = Volume of distribution in rat at 1 mg/kg, iv; type: ADME, organism-based; parameters: dose 1 mg/kg, route intravenous; conditions: in vivo, read-out: Vdss
[15] = Ratio of drug level in brain to plasma in rat at 3 mg/kg, ip or 100 mg/kg, po; type: ADME, organism-based; conditions: read-out: BPR; in short: as §2
[16] = target: 5-hydroxytryptamine receptor 2A (Homo sapiens) (UniProt P28223); test: Displacement of [125I]DOI from human 5HT2A receptor expressed in CHO cells at 1 uM; type: cell-based
5-hydroxytryptamine receptor 2A (Homo sapiens), sequence (P28223 whole entry): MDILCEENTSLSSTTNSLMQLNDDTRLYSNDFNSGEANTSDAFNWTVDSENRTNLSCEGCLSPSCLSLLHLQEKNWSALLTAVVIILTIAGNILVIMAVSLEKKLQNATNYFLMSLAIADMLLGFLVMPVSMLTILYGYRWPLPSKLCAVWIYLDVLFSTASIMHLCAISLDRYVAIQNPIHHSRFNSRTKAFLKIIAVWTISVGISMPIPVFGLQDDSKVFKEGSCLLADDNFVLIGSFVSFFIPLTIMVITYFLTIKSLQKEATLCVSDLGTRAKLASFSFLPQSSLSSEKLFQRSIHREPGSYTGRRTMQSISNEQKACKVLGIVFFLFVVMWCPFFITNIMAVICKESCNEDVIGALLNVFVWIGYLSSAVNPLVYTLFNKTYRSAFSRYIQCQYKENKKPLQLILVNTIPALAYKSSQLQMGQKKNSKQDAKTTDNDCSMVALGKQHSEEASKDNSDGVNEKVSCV

[17] = Drug level in Sprague-Dawley rat brain at 3 mg/kg, ip after 4 hrs; type: ADME, organism-based; parameters: dose 3 mg/kg, route intraperitoneal; conditions: read-out: Drug uptake; in short: as §1
[18] = Drug level in Sprague-Dawley rat plasma at 100 mg/kg, po after 2 hrs; type: ADME, organism-based; parameters: dose 100 mg/kg, route oral; in short: as §1
[19] = Drug level in Sprague-Dawley rat brain at 100 mg/kg, po after 4 hrs; type: ADME, organism-based; parameters: dose 100 mg/kg, route oral; conditions: read-out: Drug uptake; in short: as §1
[20] = Tmax in dog at 5 mg/kg, po; type: ADME, organism-based, Canis lupus familiaris; parameters: dose 5 mg/kg, route oral; conditions: in vivo
[21] = target: 5-hydroxytryptamine receptor 1D (Homo sapiens) (UniProt P28221); test: Displacement of [3H]5HT from human 5HT1D receptor expressed in CHO cells at 1 uM; type: cell-based
5-hydroxytryptamine receptor 1D (Homo sapiens), sequence (P28221 whole entry): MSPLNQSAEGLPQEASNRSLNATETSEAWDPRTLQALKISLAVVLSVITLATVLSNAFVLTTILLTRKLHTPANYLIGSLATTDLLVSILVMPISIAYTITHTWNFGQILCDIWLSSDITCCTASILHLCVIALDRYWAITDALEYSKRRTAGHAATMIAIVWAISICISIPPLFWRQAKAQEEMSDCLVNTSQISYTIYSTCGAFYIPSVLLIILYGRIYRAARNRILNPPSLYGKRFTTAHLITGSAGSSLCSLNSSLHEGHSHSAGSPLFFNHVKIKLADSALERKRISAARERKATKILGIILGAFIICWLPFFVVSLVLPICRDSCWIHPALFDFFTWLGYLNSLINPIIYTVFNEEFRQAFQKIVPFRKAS

[22] = Drug level in Sprague-Dawley rat plasma at 3 mg/kg, ip after 2 hrs; type: ADME, organism-based; parameters: dose 3 mg/kg, route intraperitoneal; in short: as §1
[23] = Cmax in dog at 5 mg/kg, po; type: ADME, organism-based, Canis lupus familiaris; parameters: dose 5 mg/kg, route oral; conditions: in vivo
[24] = Ratio of drug level in brain to plasma in Sprague-Dawley rat at 3 mg/kg, ip after 0.5 hr; type: ADME, organism-based; parameters: dose 3 mg/kg, route intraperitoneal; conditions: read-out: BPR; in short: as §2
[25] = Drug level in Sprague-Dawley rat brain at 100 mg/kg, po after 0.25 hr; type: ADME, organism-based; parameters: dose 100 mg/kg, route oral; conditions: read-out: Drug uptake; in short: as §1
[26] = Drug level in Sprague-Dawley rat plasma at 100 mg/kg, po after 4 hrs; type: ADME, organism-based; parameters: dose 100 mg/kg, route oral; in short: as §1
[27] = Drug level in Sprague-Dawley rat plasma at 3 mg/kg, ip after 0.5 hr; type: ADME, organism-based; parameters: dose 3 mg/kg, route intraperitoneal; in short: as §1
[28] = Oral bioavailability in rat at 10 mg/kg; type: ADME, organism-based; conditions: in vivo
[29] = Metabolic stability in mouse liver microsomes; type: ADME, Microsome
[30] = Metabolic stability in dog liver microsomes; type: ADME, Canis lupus familiaris, Microsome
[31] = Drug level in Sprague-Dawley rat brain at 100 mg/kg, po after 2 hrs; type: ADME, organism-based; parameters: dose 100 mg/kg, route oral; conditions: read-out: Drug uptake; in short: as §1
[32] = Drug level in Sprague-Dawley rat plasma at 100 mg/kg, po after 1 hr; type: ADME, organism-based; parameters: dose 100 mg/kg, route oral; in short: as §1
[33] = Drug level in Sprague-Dawley rat plasma at 100 mg/kg, po after 0.25 hr; type: ADME, organism-based; parameters: dose 100 mg/kg, route oral; in short: as §1
[34] = Cmax in rat at 10 mg/kg, po; type: ADME, organism-based; parameters: dose 10 mg/kg, route oral; conditions: in vivo
[35] = AUC in dog at 5 mg/kg, po; type: ADME, organism-based, Canis lupus familiaris; parameters: dose 5 mg/kg, route oral; conditions: plasma
[36] = Ratio of drug level in brain to plasma in Sprague-Dawley rat at 3 mg/kg, ip after 1 hr; type: ADME, organism-based; parameters: dose 3 mg/kg, route intraperitoneal; conditions: read-out: BPR; in short: as §2

## NCCc1cn(S(=O)(=O)c2c(Cl)nc3sccn23)c2ccccc12
[1]
  concentration at 2 h: 1.1 ng/mL
[2]
  concentration at 1 h: 21 ng/mL
[3]
  Activity: Active
[4]
  inhibition: < 50%
[5]
  concentration at 1 h: 45.1 ng/mL
[6]
  AUC: 520 ng·h/mL
[7]
  AUC: 190 ng·h/mL
[8]
  Kp at 0.25 h: 0.1
[9]
  clearance: 30 mL/min/kg
[10]
  bioavailability: 55%
[11]
  Activity: < 50%
[12]
  inhibition: < 50%
[13]
  Ki: 458 nM
[14]
  Vd: 24 L/kg
[15]
  Kp: 0.1
[16]
  Activity: 25%
[17]
  concentration at 4 h: 6 ng/mL
[18]
  concentration at 2 h: 239 ng/mL
[19]
  concentration at 4 h: 98 ng/mL
[20]
  Tmax: 2.3 h
[21]
  Activity: 21%
[22]
  concentration at 2 h: 3.2 ng/mL
[23]
  Cmax: 130 ng/mL
[24]
  Kp at 0.5 h: 0.17
[25]
  concentration at 0.25 h: 12.5 ng/mL
[26]
  concentration at 4 h: 372 ng/mL
[27]
  concentration at 0.5 h: 66 ng/mL
[28]
  bioavailability: 23%
[29]
  half-life: > 60 min
[30]
  half-life: 26 min
[31]
  concentration at 2 h: 59.6 ng/mL
[32]
  concentration at 1 h: 312 ng/mL
[33]
  concentration at 0.25 h: 120 ng/mL
[34]
  Cmax: 49 ng/mL
[35]
  AUC: 1430 ng·h/mL
[36]
  Kp at 1 h: 0.68
